What was measured:
Type in all cases: cell-based, human
PBMCs = assay: IL-1β secretion assay; conditions: donor F173, 6 day
Outline: (§1)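 NK cells, MD-PBMCs, PBMCs or granulocytes (1.5 million/mL) or PBMC+granulocytes (0.75 million/mL each), per donor, exposed 24 h, 48 h or 6 days to 0.05–5 μM test compound diluted from DMSO stock, with DMSO controls. Supernatants kept at −70 °C. IL-1β by sandwich ELISA: HRP detection antibody, acid-stopped substrate, A450 against standards. Detection limit 3 pg/mL; triplicates; ANOVA then t test versus control, p<0.05.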

PBMCs with Granulocytes = assay: Cell viability, trypan blue exclusion; conditions: for Percent Viable Cells: PBMCs with Granulocytes
Granulocytes [1] = assay: Cell viability, trypan blue exclusion; conditions: for Percent Viable Cells: Granulocytes
monocyte-depleted PBMCs = assay: Cell viability, trypan blue exclusion; conditions: for Percent Viable Cells / decrease in viability: MD-PBMCs
Granulocytes [2] = assay: IL-1β secretion assay
Outline: as §1

CCC[CH2][Sn][CH2]CCC [DBT, Dibutyltin]
Interleukin 1 beta secreted (PBMCs; 0.5 μM DBT): 932 ± 8 ng/mL
Interleukin 1 beta secreted (PBMCs; 1 μM DBT): 690 ± 15 ng/mL
Interleukin 1 beta secreted (PBMCs; 2.5 μM DBT): 181 ± 8 ng/mL
Interleukin 1 beta secreted (PBMCs; 5 μM DBT): 145 ± 2 ng/mL
average decrease in viability (PBMCs with Granulocytes; PBMC+granulocytes, 24 h, 5 μM DBT): 16%
Percent Viable Cells (PBMCs with Granulocytes; 24 h, 0.05 μM DBT): 94±3%
Percent Viable Cells (PBMCs with Granulocytes; 24 h, 0.1 μM DBT): 93±6%
Percent Viable Cells (PBMCs with Granulocytes; 24 h, 0.25 μM DBT): 93±4%
Percent Viable Cells (PBMCs with Granulocytes; 24 h, 0.5 μM DBT): 94±5%
Percent Viable Cells (PBMCs with Granulocytes; 24 h, 1 μM DBT): 88±6%
Percent Viable Cells (PBMCs with Granulocytes; 24 h, 2.5 μM DBT): 84±8%
Percent Viable Cells (PBMCs with Granulocytes; 24 h, 5 μM DBT): 77±4 %
Percent Viable Cells (PBMCs with Granulocytes; 48 h, 0.05 μM DBT): 93±5%
Percent Viable Cells (PBMCs with Granulocytes; 48 h, 0.1 μM DBT): 94±2%
Percent Viable Cells (PBMCs with Granulocytes; 48 h, 0.25 μM DBT): 93±5%
Percent Viable Cells (PBMCs with Granulocytes; 48 h, 0.5 μM DBT): 92±2%
Percent Viable Cells (PBMCs with Granulocytes; 48 h, 1 μM DBT): 88±10%
Percent Viable Cells (PBMCs with Granulocytes; 48 h, 2.5 μM DBT): 50±29%
Percent Viable Cells (PBMCs with Granulocytes; 48 h, 5 μM DBT): 49±12 %
Percent Viable Cells (PBMCs with Granulocytes; 6 day, 0.05 μM DBT): 80±7%
Percent Viable Cells (PBMCs with Granulocytes; 6 day, 0.1 μM DBT): 72±10%
Percent Viable Cells (PBMCs with Granulocytes; 6 day, 0.25 μM DBT): 74±8%
Percent Viable Cells (PBMCs with Granulocytes; 6 day, 0.5 μM DBT): 54±10 %
Percent Viable Cells (PBMCs with Granulocytes; 6 day, 1 μM DBT): 50±12 %
Percent Viable Cells (PBMCs with Granulocytes; 6 day, 2.5 μM DBT): 32±15 %
Percent Viable Cells (PBMCs with Granulocytes; 6 day, 5 μM DBT): 37±10 %
effect on viability compared to the control (PBMCs with Granulocytes; PBMCs+granulocytes, 24 h, 0.05–2.5 μM DBT): no effect
Percent Viable Cells (Granulocytes [1]; 24 h, 0.05 μM DBT): 90±8%
Percent Viable Cells (Granulocytes [1]; 24 h, 0.1 μM DBT): 92±5%
Percent Viable Cells (Granulocytes [1]; 24 h, 0.25 μM DBT): 95±3%
Percent Viable Cells (Granulocytes [1]; 24 h, 0.5 μM DBT): 94±3%
Percent Viable Cells (Granulocytes [1]; 24 h, 1 μM DBT): 94±2%
Percent Viable Cells (Granulocytes [1]; 24 h, 2.5 μM DBT): 92±3%
Percent Viable Cells (Granulocytes [1]; 24 h, 5 μM DBT): 92±2%
Percent Viable Cells (Granulocytes [1]; 48 h, 0.05 μM DBT): 93±4%
Percent Viable Cells (Granulocytes [1]; 48 h, 0.1 μM DBT): 95±3%
Percent Viable Cells (Granulocytes [1]; 48 h, 0.25 μM DBT): 92±5%
Percent Viable Cells (Granulocytes [1]; 48 h, 0.5 μM DBT): 94±3%
Percent Viable Cells (Granulocytes [1]; 48 h, 1 μM DBT): 95±2%
Percent Viable Cells (Granulocytes [1]; 48 h, 2.5 μM DBT): 72±10 %
Percent Viable Cells (Granulocytes [1]; 48 h, 5 μM DBT): 73±17%
Percent Viable Cells (Granulocytes [1]; 6 day, 0.05 μM DBT): 51±18%
Percent Viable Cells (Granulocytes [1]; 6 day, 0.1 μM DBT): 65±22%
Percent Viable Cells (Granulocytes [1]; 6 day, 0.25 μM DBT): 55±33%
Percent Viable Cells (Granulocytes [1]; 6 day, 0.5 μM DBT): 50±5%
Percent Viable Cells (Granulocytes [1]; 6 day, 1 μM DBT): 57±9%
Percent Viable Cells (Granulocytes [1]; 6 day, 2.5 μM DBT): 34±8 %
Percent Viable Cells (Granulocytes [1]; 6 day, 5 μM DBT): 35±20%
effect on viability (Granulocytes [1]; granulocytes alone, 24 h, any of the DBT exposures): not affected
average decrease in viability (monocyte-depleted PBMCs; MD-PBMC, 24 h, 5 μM DBT): 15%
Percent Viable Cells (monocyte-depleted PBMCs; 24 h, 0.05 μM DBT): 98±2%
Percent Viable Cells (monocyte-depleted PBMCs; 24 h, 0.1 μM DBT): 98±1%
Percent Viable Cells (monocyte-depleted PBMCs; 24 h, 0.25 μM DBT): 97±1%
Percent Viable Cells (monocyte-depleted PBMCs; 24 h, 0.5 μM DBT): 91±8%
Percent Viable Cells (monocyte-depleted PBMCs; 24 h, 1 μM DBT): 92±4%
Percent Viable Cells (monocyte-depleted PBMCs; 24 h, 2.5 μM DBT): 74±15 %
Percent Viable Cells (monocyte-depleted PBMCs; 24 h, 5 μM DBT): 80±9 %
decrease in viability (monocyte-depleted PBMCs; 24 h, 2.5 and 5 μM DBT): 15%
Percent Viable Cells (monocyte-depleted PBMCs; 48 h, 0.05 μM DBT): 96±2%
Percent Viable Cells (monocyte-depleted PBMCs; 48 h, 0.1 μM DBT): 97±1 %
Percent Viable Cells (monocyte-depleted PBMCs; 48 h, 0.25 μM DBT): 96±2%
Percent Viable Cells (monocyte-depleted PBMCs; 48 h, 0.5 μM DBT): 94±3%
Percent Viable Cells (monocyte-depleted PBMCs; 48 h, 1 μM DBT): 80±11 %
Percent Viable Cells (monocyte-depleted PBMCs; 48 h, 2.5 μM DBT): 56±20 %
decrease in viability (monocyte-depleted PBMCs; 48 h, 2.5 μM DBT): 38%
Percent Viable Cells (monocyte-depleted PBMCs; 48 h, 5 μM DBT): 55±10 %
decrease in viability (monocyte-depleted PBMCs; 48 h, 5 μM DBT): 35%
Percent Viable Cells (monocyte-depleted PBMCs; 6 day, 0.05 μM DBT): 89±8%
Percent Viable Cells (monocyte-depleted PBMCs; 6 day, 0.1 μM DBT): 86±7%
Percent Viable Cells (monocyte-depleted PBMCs; 6 day, 0.25 μM DBT): 81±13%
Percent Viable Cells (monocyte-depleted PBMCs; 6 day, 0.5 μM DBT): 67±13 %
Percent Viable Cells (monocyte-depleted PBMCs; 6 day, 1 μM DBT): 52±11 %
Percent Viable Cells (monocyte-depleted PBMCs; 6 day, 2.5 μM DBT): 47±9 %
Percent Viable Cells (monocyte-depleted PBMCs; 6 day, 5 μM DBT): 52±8 %
Secretion of IL-1β (Granulocytes [2]; 4 donors, 24 h, any of the conditions tested, limit of detection): ≤ 3 pg/mL
average of the maximum fold increase in IL-β secretion (Granulocytes [2]; 24 h, across donors): 3.7 fold
change in IL-1β secretion (Granulocytes [2]; 48 h, 0.25–5 μM DBT, cells from 3 of the 4 donors): increases

— PMC5114172 (Journal of applied toxicology : JAT, 2016)
